From ChEMBL document CHEMBL1759907, “Identification and optimization of tetrahydro-2H-3-benzazepin-2-ones as squalene synthase inhibitors” (Bioorg Med Chem Lett, 2011)

How the values were obtained:
Squalene synthase = target: T1, Squalene synthase (Homo sapiens, UniProt P37268); assay: Inhibition of squalene synthase assessed as conversion of […] to [3H]squalene after 10 mins by scintillation counting
T1 sequence (P37268 whole entry): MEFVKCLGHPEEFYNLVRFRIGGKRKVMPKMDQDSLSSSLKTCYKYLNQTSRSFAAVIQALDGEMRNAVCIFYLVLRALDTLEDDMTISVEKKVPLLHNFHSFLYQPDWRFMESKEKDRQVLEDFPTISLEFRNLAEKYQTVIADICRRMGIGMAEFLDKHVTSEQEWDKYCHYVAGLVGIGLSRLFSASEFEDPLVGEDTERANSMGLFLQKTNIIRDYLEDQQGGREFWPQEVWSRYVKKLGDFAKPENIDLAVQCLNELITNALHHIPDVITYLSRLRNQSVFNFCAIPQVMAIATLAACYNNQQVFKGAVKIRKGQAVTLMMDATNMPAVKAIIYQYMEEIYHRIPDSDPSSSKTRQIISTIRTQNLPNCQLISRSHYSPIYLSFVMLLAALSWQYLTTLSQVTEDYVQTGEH
In short: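 Reaction started with farnesyl pyrophosphate plus 0.2 nM trans,trans-[1-3H]-FPP and run for 10 min at 37 °C. Extracted with chloroform/methanol/5 N NaOH, adjusted to 2 mM squalene; organic phase counted by scintillation. Mean of three experiments.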

[1] = Metabolic stability in human liver microsomes assessed as compound remaining after 60 mins; assay type: ADME, Microsome; settings: read-out: Stability
Mus musculus = assay: Inhibition of hepatic cholesterol biosynthesis in NMRI mouse at 3 mg/kg, po administered 1 hr before administering [14C]mevalonate as substrate measured after 10 mins; assay type: functional

SMILES | IC50 (Squalene synthase) | remaining at 1 h [1] | inhibition in vivo at 3 mg/kg (Mus musculus)
CC(C)C[C@H]1C(=O)N(CC(=O)N2CCC(CC(=O)O)CC2)C[C@H](c2ccccc2Cl)c2cc(Cl)ccc21 (racemic) | 1400 nM | 70% | 25%
COc1cccc([C@H]2CN(CC(=O)O)C(=O)[C@H](CC(C)C)c3ccc(Cl)cc32)c1OC (racemic) | 1200 nM |  | 
C=C(C)C[C@H]1C(=O)N(CC(=O)O)C[C@H](c2ccccc2Cl)c2cc(Cl)ccc21 (racemic) | 5500 nM |  | 
COc1cccc([C@@H]2CN(CC(=O)N3CCC(C(=O)O)CC3)C(=O)[C@H](CC(C)C)c3ccc(Cl)cc32)c1OC | 220 nM | 89% | 47%
COc1ccccc1[C@H]1CN(CC(=O)N2CCCCC2)C(=O)[C@H](CC(C)C)c2ccc(Cl)cc21 (racemic) | 370 nM | 2% | 
CC(C)C[C@H]1C(=O)N(CC(=O)N2CCC(C(=O)O)CC2)C[C@H](c2ccccc2Cl)c2cc(Cl)ccc21 (racemic) | 930 nM | 53% | 25%
COc1ccccc1[C@H]1CN(CC(=O)N2CCC(C(=O)O)CC2)C(=O)[C@H](CC(C)C)c2ccc(Cl)cc21 (racemic) | 500 nM | 72% | 39%
CC(C)C[C@H]1C(=O)N(CC(=O)NCCCCCC(=O)O)C[C@H](c2ccccc2Cl)c2cc(Cl)ccc21 (racemic) | 2400 nM |  | 
O=C(O)CN1C[C@H](c2ccccc2Cl)c2cc(Cl)ccc2[C@@H](Cc2ccccc2)C1=O (racemic) | > 20000 nM |  | 
COc1cccc([C@H]2CN(CC(=O)N3CCC(C(=O)O)CC3)C(=O)[C@H](CC(C)C)c3ccc(Cl)cc32)c1OC (racemic) | 450 nM | 78% | 
COc1cccc([C@H]2CN(CC(=O)N3CCC(C(=O)O)CC3)C(=O)[C@@H](CC(C)C)c3ccc(Cl)cc32)c1OC | > 20000 nM |  | 

Now from value to molecule, other results behind:

IC50 (Squalene synthase) | remaining at 1 h [1] | SMILES | inhibition in vivo at 3 mg/kg (Mus musculus)
3300 nM | 60% | CC(C)C[C@H]1C(=O)N(CC(=O)O)C[C@H](c2ccccc2Cl)c2cc(Cl)ccc21 (racemic) | 
1900 nM |  | COc1ccccc1[C@H]1CN(CC(=O)O)C(=O)[C@H](CC(C)C)c2ccc(Cl)cc21 (racemic) | 
> 20000 nM |  | CCOC(=O)CN1C[C@H](c2ccccc2Cl)c2cc(Cl)ccc2[C@@H](CC(C)C)C1=O (racemic) | 
> 20000 nM |  | CC(C)C[C@H]1C(=O)N(CC(=O)O)C[C@H](c2ccccc2Cl)c2cc(F)ccc21 (racemic) | 
> 20000 nM |  | Cc1ccc2c(c1)[C@@H](c1ccccc1Cl)CN(CC(=O)O)C(=O)[C@@H]2CC(C)C (racemic) | 
15300 nM |  | CC(C)C[C@H]1C(=O)N(CC(=O)O)C[C@H](c2ccccc2)c2cc(Cl)ccc21 (racemic) | 
> 20000 nM |  | CC(C)(O)C[C@H]1C(=O)N(CC(=O)O)C[C@H](c2ccccc2Cl)c2cc(Cl)ccc21 (racemic) | 
2200 nM |  | CC(C)C[C@H]1C(=O)N(CC(=O)O)C[C@H](c2ccccc2Br)c2cc(Cl)ccc21 (racemic) | 
> 20000 nM |  | CC(C)C[C@H]1C(=O)N(CC(=O)O)C[C@H](c2ccccc2Cl)c2ccccc21 (racemic) | 
